F508del corr – F508del CFTR correction, initial screen, CFBE line, single point. CFBE cells, YFP halide quenching; stimulated with forskolin plus potentiator P3; % fluorescence drop versus neutral controls. activity (quench increase), % at 7.58 µM. 0.36% of 350,000 active;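 active means mean added fluorescence quench of at least 8% versus neutral control, with both replicates also reaching 8%; inconclusive means only one of the mean or replicate conditions met; inactive means mean below 8% and not both replicates reaching 8%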;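 further: cells transiently co-express mutant CFTR-F508del with the halide-sensitive YFP; corrector assay measuring rescue of mutant channel to the surface after 24 h compound exposure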
SIRT5 block – SIRT5 desuccinylase inhibitors, primary screen, biochemical, fluorescence imaging, single point, set 5 | Purified SirT5, succinyl-peptide AMC, trypsin-coupled fluorescence | inhibition, % at 15 µM | 1.1% of 330,000 active; in the data active means inhibition above about 15%; inconclusive means no clear call, values can overlap the other calls
Target sequence (Q9NXA8 whole entry, looked up): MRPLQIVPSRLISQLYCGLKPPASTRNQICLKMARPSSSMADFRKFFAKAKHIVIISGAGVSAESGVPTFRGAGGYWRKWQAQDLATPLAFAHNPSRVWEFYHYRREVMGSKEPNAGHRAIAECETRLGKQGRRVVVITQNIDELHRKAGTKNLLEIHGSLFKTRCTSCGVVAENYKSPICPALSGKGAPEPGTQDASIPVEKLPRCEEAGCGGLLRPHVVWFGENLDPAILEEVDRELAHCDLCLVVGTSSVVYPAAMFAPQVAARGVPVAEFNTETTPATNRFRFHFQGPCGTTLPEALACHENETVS
S100A4 MyoIIA – inhibitors of S100A4-myosin IIA peptide binding, primary screen, biochemical, fluorescence polarization, TAMRA-MyoIIA peptide; Protein S100-A4 (Homo sapiens), P26447; 0.14% of 360,000 active; AID 652163, 2013; inhibition, % at 10.7 µM;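 active means mean inhibition of at least 70% across replicates, with every replicate also reaching that level; inconclusive means mean inhibition reaches 70% but some replicates fall short; inactive means mean inhibition below 70%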
Target sequence (P26447 whole entry, looked up): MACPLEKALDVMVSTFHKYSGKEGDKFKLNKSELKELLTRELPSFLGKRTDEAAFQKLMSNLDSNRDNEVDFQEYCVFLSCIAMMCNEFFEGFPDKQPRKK
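Material: human S100A4 monomer with TAMRA-labelled myosin IIA peptide; buffer or medium: HEPES pH 7.2 with CaCl2, KCl, NaCl, DTT, Triton; compound dosing: one concentration per compound; schedule: 5 min incubation before reading; benchmarks: neutral control DMSO, positive control TFP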
Ecoli rRNA inh – reduced GFP signal of wild-type E. coli, primary screen, bacterial rRNA inhibitor project, GFP/RFP fluorescence, OD600, single point. E. coli WT GFP vs humanized-ribosome RFP mutants, 24 h; stronger effect = lower value; DMSO median 0, no signal -100. GFP signal change (wild-type ribosome), % (concentration not given with the values). 1.6% of 350,000 active. AID 720706, 2013;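 active means significant combined selectivity score with lowered wild-type GFP, culture density cut under 30%, mutant RFP and density less affected; inactive means any of these conditions unmet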
ERAP1 inh – human ERAP1 aminopeptidase inhibitors, primary screen, biochemical, single point, plate reader; Endoplasmic reticulum aminopeptidase 1 (Homo sapiens), Q9NZ08; recombinant ERAP1, Leu-AMC fluorescence, 60 min; inhibition, % at 10.7 µM; 0.15% of 340,000 active; AID 652197, 2013;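 active means mean replicate inhibition of at least 30%, or all replicates individually reaching that 30% level; inactive means mean below 30% and not every replicate reaching it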;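 further: 0% = neutral control wells and 100% = L-leucinethiol positive control wells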
AID977621 – growth inhibition of wild-type GFP E. coli, dose response, H69 mutant RFP, cherry-pick; E. coli wild-type GFP strain growth, fluorescence, 24 h; 1,900 tested, under 10 active; activity change, negative = inhibition at 50 µM; shares compounds with Ecoli rRNA inh; AID 977621, 2014;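 active means Wild-type ribosome reporter drop at least double the humanized mutant ribosome reporter drop, growth loss under a set limit; inconclusive means no clear call, values can overlap the other calls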;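 further: wild-type GFP and H69 mutant RFP strains grown together 50/50 in each well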
AID977628 – E. coli growth inhibition, wild-type GFP versus h24 humanized RFP strain, dose response, h24 mutant RFP vs wild-type GFP, cherry-pick. shares compounds with Ecoli rRNA inh. E. coli WT GFP strain growth, fluorescence, 24 h. activity change, negative = inhibition at 50 µM. 1,900 tested, under 10 active;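 active means compound lowering the normal-ribosome reporter at least twice as much as the humanized-ribosome reporter, growth loss under a set limit; inconclusive means no clear call, values can overlap the other calls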;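 further: wild-type GFP and h24 humanized RFP strains co-cultured 1 to 1 per well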
* = called active by the depositor; ? = inconclusive; / = no result shown. In the library only some 3.1% were active in any assay of this set; here they are far more common.

SMILES	F508del corr	SIRT5 block	S100A4 MyoIIA	Ecoli rRNA inh	ERAP1 inh	AID977621	AID977628
CCCCNC(=O)C[C@@H]1C[C@@]2(C(=O)OC)CCCCC=C2N(Cc2ccccc2)C1=O	-2	0	-2	-22*	/	-5.4	/
O=C(NC1CCCC1)N1CCCCN2[C@H](CO)[C@H](c3ccc(-c4ccccc4)cc3)[C@H]2C1	-1	-2	-9	-5	2	/	/
Cc1ccccc1NS(=O)(=O)c1cccc2nonc12	-1	-2	-5	3	4	/	/
Cc1ccc(S(=O)(=O)Nc2ccccc2CNc2cccc(C)n2)cc1	/	/	3	-16*	-2	-15	?
CC(C)CN(C(=O)c1cc([N+](=O)[O-])cc([N+](=O)[O-])c1)C1CCS(=O)(=O)C1 (stereo unspecified)	-1	8	0	-16*	0	-18	-6.4
CC(=O)Oc1c(Cl)cc(N(C(C)=O)S(=O)(=O)c2ccccc2)c2ccccc12	-4	-3	0	-37*	-2	?	/
Cc1cc(C(=O)Nc2cccc3c2O[C@@H](CN(C)C(=O)Nc2c(C)noc2C)[C@H](C)CN([C@@H](C)CO)C3=O)n(C)n1	-1	-1	-9	2	2	/	/
CC1CCC2(CC1)SCC(=O)N2c1ccc(F)cc1 (stereo unspecified)	1	0	6	-19*	-1	-3	-8.2
Cc1noc(C)c1S(=O)(=O)Nc1ccc2c(c1)C(=O)N([C@H](C)CO)C[C@H](C)[C@@H](CN(C)Cc1ccc(-c3ccccc3)cc1)O2	-4	5	1	3	0	/	/
C[C@@H]1CN([C@@H](C)CO)C(=O)Cc2cc(NC(=O)CCCCCC(=O)Nc3ccccc3N)ccc2O[C@H]1CN(C)S(C)(=O)=O	-3	1	2	2	0	/	/
O=C(O)CC1(CC(=O)Nc2ccc3sccc3c2)CCCCC1	1	1	-3	-26*	2	5.9	-11
O=C(Cc1ccccn1)NCC[C@H]1CC[C@@H](NS(=O)(=O)c2ccc(F)cc2)[C@@H](CO)O1	2	-1	-21	5	1	/	/
N#Cc1ccc(-c2ccc(C3[C@H]4CNC[C@@H]3N4S(=O)(=O)c3ccc(-c4ccccc4)cc3)cc2)cc1 (stereo partly specified)	2	/	-19	-18*	-2	-5.4	/
O=S(=O)(NOCc1ccc(Cl)cc1)c1ccc(Cl)cc1	-3	-2	-10	-39*	-2	6.8	-2.7
COc1cccc(-c2ccc(SCc3ccccn3)nn2)c1	0	-1	-3	-23*	1	/	?
CC(=O)Nc1cccc2c1O[C@H](CN(C)S(C)(=O)=O)[C@H](C)CN(C)C2=O	/	/	/	-3	/	/	/
C[C@H]1CN([C@@H](C)CO)C(=O)c2cc(NC(=O)C3CC3)ccc2O[C@@H]1CN(C)C(=O)Nc1ccc(F)cc1	-1	-1	14	2	4	/	/
Cc1ccc(NC(=O)CN(C)S(=O)(=O)c2cccc3cccnc23)cc1F	-1	-1	-1	-28*	-3	-7.4	/
O=C(Nc1ccc(Cl)cn1)c1ccc([N+](=O)[O-])o1	-3	1	4	-21*	-3	-14	-12
Cc1cn(CC(=O)NCCCc2ccccc2)c(=O)[nH]c1=O	-5	-5	28	10	0	/	/
O=S(=O)(NCc1ccc2c(c1)OCO2)c1ccc2c(c1)oc1ccccc12	-2	-2	-1	-19*	2	-17	/
COCc1cc(C)nc(SCC[N+](C)(C)CC(=O)c2ccc(Br)cc2)c1C#N	1	-2	-8	-30*	3	/	-16
Cc1noc(C)c1NC(=O)Nc1ccc2c(c1)CC(=O)N([C@H](C)CO)C[C@@H](C)[C@H](CN(C)S(=O)(=O)c1ccc(Cl)cc1)O2	-3	-1	2	3	-1	/	/
COC(=O)c1ccsc1NC(=O)c1cccc(OC)c1	-5	-4	1	-27*	-3	4.4	-4.4
Cc1ccc(NC(=O)CN(C)S(=O)(=O)c2cccc3cccnc23)cc1C	0	1	-9	2	5	/	/
SMILES	F508del corr	SIRT5 block	S100A4 MyoIIA	Ecoli rRNA inh	ERAP1 inh	AID977621	AID977628
COc1cccc2c1Oc1cc([N+](=O)[O-])cc(N(C)C(C)=O)c1C=C2	0	2	0	-17*	5	/	?
CC(C)NC(=O)N(C)C[C@H]1Oc2ccc(NC(=O)C3CC3)cc2C(=O)N([C@@H](C)CO)C[C@H]1C	-6	9	-7	2	0	/	/
COC(=O)c1sccc1NC(=O)CNC(=O)c1ccccc1	0	6	-2	-23*	6	-15	-14
CN(CC(=O)Nc1ccc(Cl)c(C(F)(F)F)c1)C(=O)C1CCCO1 (stereo unspecified)	-2	-4	0	-2	0	/	/
COc1ccc2c3c([nH]c2c1)[C@@H](CO)N(C(=O)c1ccccc1)CC31CCN(C(=O)NC(C)C)CC1	-2	/	5	2	0	/	/
C[C@H](CO)N1C[C@H](C)[C@H](CN(C)S(=O)(=O)c2ccccc2C#N)OCc2ccccc2-c2ccccc2C1=O	-1	/	-11	-4	0	/	/
COc1ccccc1S(=O)(=O)N1C[C@@H]2N[C@H](C1)C2c1ccc(-c2ccccc2)cc1 (stereo partly specified)	4	13	1	-27	0	/	/
C[C@@H]1CN(C)C(=O)c2cc(N)ccc2O[C@H]1CN(C)C(=O)OC(C)(C)C	/	/	/	0	/	/	/
CCN(CC)S(=O)(=O)c1cccc(NC(=O)CNc2cccc(S(=O)(=O)N3CCCC3)c2)c1	1	-2	0	-23*	3	-24	/
O=S(=O)(Cc1ccc(Cl)cc1)N1CCN(Cc2ccc3c(c2)OCO3)CC1	3	-4	1	-20*	-3	-10	?
CCOc1ccccc1N1CC(C(=O)Nc2cccc(S(=O)(=O)N3CCCCC3)c2)CC1=O (stereo unspecified)	-1	7	-5	-21*	0	-21	?
CO[C@H]1CN(C)C(=O)c2ccc(NC(=O)Nc3ccccc3Cl)cc2OC[C@H](C)NC[C@H]1C	0	4	-11	-2	-4	/	/
CN(CCOc1ccccc1)S(=O)(=O)c1ccccc1C#N	-2	-1	-4	-22*	-3	-14	-19
O=C(Cc1cccc(NC(=O)C2CCN(C(=O)CCc3ccccc3)CC2)c1)Nc1cccc(C(=O)N2CCCC2)c1	-3	/	-3	-19*	-2	-23	/

Screens from PubChem BioAssay.
